Experiments:
[1] = test system: H9; assay: Compound concentration required to reduce by 50% the number of H9 cells chronically infected with the HIV-1 (H9/IIIB) after three cell cycles; format: functional; settings: Homo sapiens, read-out: ID50 (the source's name)
Outline: (§1)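 Suspension cultures seeded at 1×10^5 cells/mL in RPMI-1640 with 10% FCS. Grown with a range of compound concentrations at 37 °C for 72 h, then counted on a Coulter counter. Growth is expressed as a percentage of untreated controls, and the 50% inhibitory dose is taken by linear regression. Mean of three separate experiments.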

[2] = test system: Vero; assay: Concentration of compound required to reduce by 50% the number of african swine fever virus (ASFV) plaques in vero cells; format: functional; settings: Chlorocebus sabaeus, read-out: ED50 (the source's name)
[3] = test system: Raji; assay: Compound concentration required to reduce by 50% the number of human B (Raji)cells after three cell cycles; format: functional; settings: read-out: ID50 (the source's name); outline: as §1
[4] = test system: Vero; assay: Concentration of compound required to reduce by 50% the number of herpes simplex virus (HSV-1) plaques in vero cells; format: functional; settings: Chlorocebus sabaeus, read-out: ED50 (the source's name)
[5] = test system: L1210; assay: Compound concentration required to reduce by 50% the number of murine lymphocytic leukemia (L1210) cells after three cell cycles; format: functional; settings: Mus musculus, read-out: ID50 (the source's name)
Outline: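 Mouse L1210 leukemia cells seeded at 1×10^5 cells/mL in RPMI-1640 with 10% FCS. Exposed to graded compound concentrations at 37 °C for 36 h, then counted on a Coulter counter. Growth is taken as a percentage of untreated controls, and the 50% dose is found by linear regression. Mean of three experiments.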

[6] = test system: Vero; assay: Concentration of compound required to reduce by 50% the number of polio virus plaques in vero cells; format: functional; settings: Chlorocebus sabaeus, read-out: ED50 (the source's name)
[7] = test system: C8166; assay: Effective dose which reduces the HIV-1 yield in C8166 cells by 90%; format: functional, Homo sapiens
Outline: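 C8166 cells at 1×10^8/mL infected with 1×10^5 CCID50 HIV-1 (from H9/IIIB supernatants) for 2 h at 37 °C, washed three times, then resuspended at 1×10^5/mL with compound for 3 days. Virus yield was measured by limiting-dilution end-point titration on C8166 (1:2 dilutions, four wells each, syncytia scored after 4 days, Reed–Muench CCID50/mL).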

[8] = test system: Vero; assay: Concentration of compound required to reduce by 50% the number of vesicular stomatitis virus (VSV) plaques in vero cells; format: functional; settings: Chlorocebus sabaeus, read-out: ED50 (the source's name)
[9] = test system: Vero; assay: Concentration of compound required to reduce by 50% the number of coxsackie virus plaques in vero cells; format: functional; settings: Chlorocebus sabaeus, read-out: ED50 (the source's name)
[10] = Compound concentration required to reduce by 50% the number of T-MT4 lymphoblastoid cells after three cell cycles; format: functional; settings: Homo sapiens; read-out: ID50 (the source's name); outline: as §1
[11] = Compound concentration required to reduce by 50% the number of T-H9 lymphoblastoid cells after three cell cycles; format: functional; settings: Homo sapiens; read-out: ID50 (the source's name); outline: as §1
[12] = Compound concentration required to reduce by 50% the number of T-C8166 lymphoblastoid cells after three cell cycles; format: functional; settings: Homo sapiens; read-out: ID50 (the source's name); outline: as §1
[13] = test system: Vero; assay: Compound concentration required to reduce by 50% the number of fibroblast-like cells (Vero) after three cell cycles; format: functional; settings: Chlorocebus sabaeus, read-out: ID50 (the source's name)
Outline: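 Vero monolayers seeded at 1×10^5 cells/mL in DMEM with 10% newborn calf serum and left to adhere overnight. Medium with various compound concentrations was then added for 3 days at 37 °C. Cells were trypsinized and counted on a Coulter counter. The 50% dose comes from linear regression of percent growth against untreated controls. Mean of three experiments.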

Structure (SMILES) | IC50 [1] | EC50 [2] | IC50 [3] | EC50 [4] | IC50 [5] | EC50 [6] | ED90 [7] | EC50 [8] | EC50 [9] | IC50 [10] | IC50 [11] | IC50 [12] | IC50 [13]
NC(=O)c1nn([C@@H]2O[C@H](CO)[C@@H](O)[C@H]2O)cc1I | 20 µM | > 1.35 mM | > 1.35 mM | > 1.35 mM | > 1.35 mM | > 1.35 mM | 20 µM | > 1.35 mM | 0.12 mM | 27 µM | 40 µM | 8 µM | > 1.35 mM
NC(=O)c1nn(C2O[C@H](CO)[C@@H](O)[C@H]2O)cc1N (stereo partly specified) | 550 µM | > 1.83 mM | 1.28 mM | > 1.83 mM | > 1.83 mM | > 1.83 mM | >320 µM | > 1.83 mM | > 1.83 mM | 470 µM | 580 µM | 320 µM | > 1.83 mM
CCCCCn1nnc2c(C)nn(C3O[C@H](CO)[C@@H](O)[C@H]3O)c2c1=O (stereo partly specified) | – | > 1.4 mM | 1.4 mM | > 1.4 mM | > 1.4 mM | > 1.4 mM | >200 µM | > 1.4 mM | > 1.4 mM | 540 µM | 710 µM | 280 µM | > 1.4 mM
NC(=O)c1nn(C2O[C@H](CO)[C@@H](O)[C@H]2O)cc1[N+](=O)[O-] (stereo partly specified) | > 1730 µM | > 1.73 mM | > 1.73 mM | > 1.73 mM | > 1.73 mM | > 1.73 mM | 25.4 µM | > 1.73 mM | > 1.73 mM | 80 µM | > 1730 µM | 12 µM | > 1.73 mM
NC(=O)c1ccn(C2O[C@H](CO)[C@@H](O)[C@H]2O)n1 (stereo partly specified) | > 1030 µM | > 2.05 mM | 1.03 mM | > 2.05 mM | > 1.03 mM | > 2.05 mM | >900 µM | > 2.05 mM | > 2.05 mM | > 1030 µM | 1030 µM | 900 µM | > 1.03 mM
Cc1c(N)c(C(N)=O)nn1C1O[C@H](CO)[C@@H](O)[C@H]1O (stereo partly specified) | > 1840 µM | > 1.84 mM | > 1.84 mM | > 1.84 mM | > 1.84 mM | > 1.84 mM | >1840 µM | > 1.84 mM | > 1.84 mM | > 1840 µM | > 1840 µM | > 1840 µM | > 1.84 mM
NC(=O)c1nn(C2O[C@H](CO)[C@@H](O)[C@H]2O)cc1Br (stereo partly specified) | 50 µM | > 1.55 mM | > 1.55 mM | > 1.55 mM | > 1.55 mM | > 1.55 mM | 12.2 µM | > 1.55 mM | > 1.55 mM | 20 µM | 50 µM | 4 µM | > 1.55 mM
Cc1c([N+](=O)[O-])c(C(N)=O)nn1C1O[C@H](CO)[C@@H](O)[C@H]1O (stereo partly specified) | > 1650 µM | > 1.65 mM | > 1.65 mM | > 1.65 mM | > 1.65 mM | > 1.65 mM | >1650 µM | > 1.65 mM | > 1.65 mM | 1490 µM | > 1650 µM | > 1650 µM | > 1.65 mM
Nc1nc2c(ncn2COCCO)c(=O)[nH]1 [ACYCLOVIR] | – | > 1.3 mM | – | 4e-05 mM | – | – | – | – | – | – | – | – | –
COc1cccc2c1C(=O)c1c(O)c3c(c(O)c1C2=O)C[C@@](O)(C(=O)CO)C[C@@H]3O[C@H]1C[C@H](N)[C@H](O)[C@H](C)O1 [DOXORUBICIN] | 0.01 µM | – | 1e-05 mM | – | 2e-05 mM | – | – | – | – | 0.01 µM | 0.01 µM | 0.01 µM | 0.0001 mM
N=C(N)N [GUANIDINE] | – | – | – | – | – | 0.125 mM | – | – | – | – | – | – | –
CN(Cc1cnc2nc(N)nc(N)c2n1)c1ccc(C(=O)N[C@@H](CCC(=O)O)C(=O)O)cc1 [METHOTREXATE] | 0.03 µM | – | 2e-05 mM | – | 4e-05 mM | – | – | – | – | 0.03 µM | 0.03 µM | 0.03 µM | 2e-05 mM
Cc1cn([C@H]2C[C@H](N=[N+]=[N-])[C@@H](CO)O2)c(=O)[nH]c1=O [ZIDOVUDINE] | – | – | – | – | – | – | 0.003 µM | – | – | – | – | – | –

Reference: ChEMBL document CHEMBL1125397, “Pyrazole-related nucleosides. Synthesis and antiviral/antitumor activity of some substituted pyrazole and pyrazolo[4,3-d]-1,2,3-triazin-4-one nucleosides” (1992)
